The source made the active and inactive calls. No cut-off for these calls is given here.
What was measured:
[1] = target: T1, Histone deacetylase 3 (Mus musculus) (UniProt O88895); test: Inhibition of HDAC3 in mouse RAW264.7 cells assessed as effect on LPS/IFNgamma-induced NF-kappaB p65 nuclear translocation preincubated for 20 hrs followed by LPS/IFNgamma stimulation and measured after 1 hr by Western blot analysis; type: cell-based
T1 sequence (whole entry): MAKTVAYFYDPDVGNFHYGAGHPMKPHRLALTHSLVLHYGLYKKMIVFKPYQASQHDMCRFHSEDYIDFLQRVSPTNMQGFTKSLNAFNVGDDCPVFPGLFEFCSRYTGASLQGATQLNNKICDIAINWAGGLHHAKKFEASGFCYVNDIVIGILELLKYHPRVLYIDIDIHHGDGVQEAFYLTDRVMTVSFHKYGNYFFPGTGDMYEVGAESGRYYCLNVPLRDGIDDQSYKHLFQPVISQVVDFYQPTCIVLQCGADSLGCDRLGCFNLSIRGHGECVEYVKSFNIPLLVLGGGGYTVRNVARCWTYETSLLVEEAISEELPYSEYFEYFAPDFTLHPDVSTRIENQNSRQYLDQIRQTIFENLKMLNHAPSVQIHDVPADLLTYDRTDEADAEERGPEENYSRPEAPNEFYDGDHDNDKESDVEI
Outline: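 After 20 h inhibitor then 1 h LPS/IFNγ, RAW 264.7 cells fractionated into nuclear and cytosolic parts and immunoblotted for NF-κB p65; PARP-1 and β-actin as internal controls; densitometry as fold change versus LPS/IFNγ-treated control; 4 independent experiments, mean ± SD.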

[2] = system: Lung; test: Antiinflammatory activity in C57bl/6 mouse precision-cut lung slices assessed as upregulation of LPS/IFNgamma-induced Fizz1 gene expression at 1 to 10 uM preincubated for 20 hrs followed by LPS/IFNgamma stimulation and measured after 4 hrs by RT-qPCR analysis; type: functional, tissue-based; conditions: dose 1-10 µM, time 24.0 hrs
Outline: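 PCLS, 250 μm thick, cut from agarose-filled lungs of male C57bl/6 mice (24–28 g, 8–10 weeks). Three slices per well at 37 °C, 5% CO2. Slices received RGFP966 at 1 and 10 μM final for 20 h, with 10 ng/ml LPS and 10 ng/ml IFNγ stimulation. RNA isolated; RT-qPCR fold change versus LPS/IFNγ control by 2−ΔΔCt. Mean ± SD, n = 3–5.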

[3] = system: RAW264.7; test: Antiinflammatory activity in LPS/IFNgamma-stimulated mouse RAW264.7 cells assessed as effect on NF-kappaB p65 expression preincubated for 20 hrs followed by LPS/IFNgamma stimulation and measured after 4 hrs by Western blot analysis; type: functional, cell-based; conditions: time 24.0 hrs

In the case of `Nc1cc(F)ccc1NC(=O)/C=C/c1cnn(C/C=C/c2ccccc2)c1`, the inhibition [1] is reported as “inactive”, the Activity [2] is reported as “Active” and the Activity [3] is reported as “inactive”.
